Laboratory results as given in ChEMBL document CHEMBL4371006, “Discovery of N-[4-(Quinolin-4-yloxy)phenyl]benzenesulfonamides as Novel AXL Kinase Inhibitors” (J Med Chem, 2018).

Assays:
[1] = biological target: Angiopoietin-1 receptor (Homo sapiens) (UniProt Q02763); test: Inhibition of TIE2 (unknown origin) using fluorescence labeled peptide as substrate at 10 uM by IMAP assay relative to control
How it was run: (§1)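 IMAP fluorescence-polarization kinase assay at 10 µmol/L compound, run in triplicate by a contract lab. A fluorescently labeled substrate peptide is phosphorylated, then nanoparticles carrying trivalent metal bind the phosphopeptide and slow its rotation. Read-out is fluorescence polarization, expressed as percent inhibition.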

[2] = biological target: T1, Aurora kinase A (Homo sapiens) (UniProt O14965); test: Inhibition of AurA (unknown origin) using biotinylated peptide as substrate at 10 uM by TR-FRET assay relative to control
T1 sequence (whole entry): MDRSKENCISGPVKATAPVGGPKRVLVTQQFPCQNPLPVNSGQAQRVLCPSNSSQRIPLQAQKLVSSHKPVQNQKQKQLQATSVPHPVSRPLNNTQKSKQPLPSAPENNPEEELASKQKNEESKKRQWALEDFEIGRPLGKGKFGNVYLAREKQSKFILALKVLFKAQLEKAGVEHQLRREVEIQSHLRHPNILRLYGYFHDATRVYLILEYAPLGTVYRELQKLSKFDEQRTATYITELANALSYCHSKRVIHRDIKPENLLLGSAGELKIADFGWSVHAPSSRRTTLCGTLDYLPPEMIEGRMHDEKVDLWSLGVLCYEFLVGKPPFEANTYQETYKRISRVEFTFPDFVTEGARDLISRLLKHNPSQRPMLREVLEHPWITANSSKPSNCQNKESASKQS

MDA-MB-231 [3] = test: Antimigratory activity against human MDA-MB-231 cells assessed as inhibition of large cell aggregate formation after 5 hrs by matrigel assay; type: functional, cell-based; conditions: MDA-MB-231, 5 h
How it was run: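 MDA-MB-231 cells (7000/well) seeded on polymerized 3 mg/mL Matrigel (set ≥16 h at 37°C) in serum-free medium; inhibitor added at seeding, aggregates forming over 5 h.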

[4] = biological target: Tyrosine-protein kinase ABL1 (Homo sapiens) (UniProt P00519); test: Inhibition of ABL (unknown origin) using fluorescence labeled peptide as substrate at 10 uM by IMAP assay relative to control
How it was run: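 IMAP fluorescence-polarization kinase assay: fluorescently labelled substrate peptide phosphorylated, then captured by trivalent-metal nanoparticles, slowing rotation. Compound at 10 µM, triplicates, percent inhibition reported.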

[5] = biological target: Platelet-derived growth factor receptor beta (Homo sapiens) (UniProt P09619); test: Inhibition of PDGFRbeta (unknown origin) using biotinylated peptide as substrate at 10 uM by TR-FRET assay relative to control
[6] = biological target: Epidermal growth factor receptor (Homo sapiens, UniProt P00533); test: Inhibition of wild type EGFR (unknown origin)
[7] = biological target: T2, Proto-oncogene tyrosine-protein kinase Src (Homo sapiens, UniProt P12931); test: Inhibition of SRC (unknown origin) using fluorescence labeled peptide as substrate at 10 uM by IMAP assay relative to control; how it was run: as §1
[8] = biological target: Platelet-derived growth factor receptor beta (Homo sapiens) (UniProt P09619); test: Inhibition of PDGFRbeta (unknown origin) using fluorescence labeled peptide as substrate at 10 uM by IMAP assay relative to control; how it was run: as §1
[9] = biological target: Mast/stem cell growth factor receptor Kit (Homo sapiens) (UniProt P10721); test: Inhibition of cKIT (unknown origin) using biotinylated peptide as substrate at 10 uM by TR-FRET assay relative to control
MDA-MB-231 [10] = test: Antimigratory activity against human MDA-MB-231 cells after 3.5 hrs by microscopy based Boyden chamber assay; type: functional, cell-based; conditions: MDA-MB-231, 3.5 h
How it was run: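 Modified Boyden chamber: MDA-MB-231 cells plated in 0.1% FCS medium, migrating through 8 µm pore membrane toward 1% FCS chemoattractant for 3.5 h; transmigrated cells counted microscopically in at least 5 random fields per well.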

[11] = biological target: Tyrosine-protein kinase receptor UFO (Homo sapiens) (UniProt P30530); test: Inhibition of AXL (unknown origin) using biotinylated peptide as substrate at 10 uM by TR-FRET assay relative to control
[12] = biological target: Angiopoietin-1 receptor (Homo sapiens) (UniProt Q02763); test: Inhibition of TIE2 (unknown origin) using biotinylated peptide as substrate at 10 uM by TR-FRET assay relative to control
[13] = biological target: Hepatocyte growth factor receptor (Homo sapiens, UniProt P08581); test: Inhibition of c-MET (unknown origin) using fluorescence labeled peptide as substrate at 10 uM by IMAP assay relative to control; how it was run: as §1
[14] = biological target: Vascular endothelial growth factor receptor 2 (Homo sapiens) (UniProt P35968); test: Inhibition of VEGFR2 (unknown origin) using biotinylated peptide as substrate at 10 uM by TR-FRET assay relative to control
[15] = biological target: T2, Proto-oncogene tyrosine-protein kinase Src; test: Inhibition of SRC (unknown origin)
[16] = biological target: T3, Tyrosine-protein kinase receptor UFO (Homo sapiens, UniProt P30530); test: Inhibition of AXL (unknown origin) phosphorylation after 1 hr by ELISA
T3 sequence (P30530 whole entry): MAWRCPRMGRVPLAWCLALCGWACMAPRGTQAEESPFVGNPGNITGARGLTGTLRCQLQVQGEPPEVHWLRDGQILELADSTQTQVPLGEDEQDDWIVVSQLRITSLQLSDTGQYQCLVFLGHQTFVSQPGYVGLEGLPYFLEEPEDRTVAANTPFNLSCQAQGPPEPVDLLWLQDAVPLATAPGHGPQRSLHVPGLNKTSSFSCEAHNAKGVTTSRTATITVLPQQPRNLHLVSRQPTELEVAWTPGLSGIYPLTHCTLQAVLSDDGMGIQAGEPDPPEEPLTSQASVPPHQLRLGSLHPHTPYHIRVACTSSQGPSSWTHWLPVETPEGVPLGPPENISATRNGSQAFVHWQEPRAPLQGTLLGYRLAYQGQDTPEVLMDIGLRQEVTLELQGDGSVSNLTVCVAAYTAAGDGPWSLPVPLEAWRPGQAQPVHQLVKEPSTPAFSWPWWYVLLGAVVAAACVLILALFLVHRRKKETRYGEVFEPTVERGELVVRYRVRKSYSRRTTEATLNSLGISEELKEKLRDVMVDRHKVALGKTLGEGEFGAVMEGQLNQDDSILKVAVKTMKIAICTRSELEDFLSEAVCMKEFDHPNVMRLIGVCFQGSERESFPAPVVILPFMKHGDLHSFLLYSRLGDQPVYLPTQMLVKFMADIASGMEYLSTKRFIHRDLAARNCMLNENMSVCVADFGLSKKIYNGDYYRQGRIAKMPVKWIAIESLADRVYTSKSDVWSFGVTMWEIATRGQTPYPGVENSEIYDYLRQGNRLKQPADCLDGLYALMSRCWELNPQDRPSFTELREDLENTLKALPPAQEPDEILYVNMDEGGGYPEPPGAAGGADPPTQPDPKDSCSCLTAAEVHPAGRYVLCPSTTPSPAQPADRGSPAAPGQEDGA

[17] = biological target: Vascular endothelial growth factor receptor 2 (Homo sapiens) (UniProt P35968); test: Inhibition of VEGFR2 (unknown origin) using fluorescence labeled peptide as substrate at 10 uM by IMAP assay relative to control; how it was run: as §1
[18] = Selectivity ratio of compound effect for anti-invasive activity against human MDA-MB-231 cells to IC50 for AXL (unknown origin) phosphorylation
[19] = biological target: Mast/stem cell growth factor receptor Kit (Homo sapiens) (UniProt P10721); test: Inhibition of cKIT (unknown origin) using fluorescence labeled peptide as substrate at 10 uM by IMAP assay relative to control; how it was run: as §1

Sequence of Mast/stem cell growth factor receptor Kit (Homo sapiens) (P10721 whole entry): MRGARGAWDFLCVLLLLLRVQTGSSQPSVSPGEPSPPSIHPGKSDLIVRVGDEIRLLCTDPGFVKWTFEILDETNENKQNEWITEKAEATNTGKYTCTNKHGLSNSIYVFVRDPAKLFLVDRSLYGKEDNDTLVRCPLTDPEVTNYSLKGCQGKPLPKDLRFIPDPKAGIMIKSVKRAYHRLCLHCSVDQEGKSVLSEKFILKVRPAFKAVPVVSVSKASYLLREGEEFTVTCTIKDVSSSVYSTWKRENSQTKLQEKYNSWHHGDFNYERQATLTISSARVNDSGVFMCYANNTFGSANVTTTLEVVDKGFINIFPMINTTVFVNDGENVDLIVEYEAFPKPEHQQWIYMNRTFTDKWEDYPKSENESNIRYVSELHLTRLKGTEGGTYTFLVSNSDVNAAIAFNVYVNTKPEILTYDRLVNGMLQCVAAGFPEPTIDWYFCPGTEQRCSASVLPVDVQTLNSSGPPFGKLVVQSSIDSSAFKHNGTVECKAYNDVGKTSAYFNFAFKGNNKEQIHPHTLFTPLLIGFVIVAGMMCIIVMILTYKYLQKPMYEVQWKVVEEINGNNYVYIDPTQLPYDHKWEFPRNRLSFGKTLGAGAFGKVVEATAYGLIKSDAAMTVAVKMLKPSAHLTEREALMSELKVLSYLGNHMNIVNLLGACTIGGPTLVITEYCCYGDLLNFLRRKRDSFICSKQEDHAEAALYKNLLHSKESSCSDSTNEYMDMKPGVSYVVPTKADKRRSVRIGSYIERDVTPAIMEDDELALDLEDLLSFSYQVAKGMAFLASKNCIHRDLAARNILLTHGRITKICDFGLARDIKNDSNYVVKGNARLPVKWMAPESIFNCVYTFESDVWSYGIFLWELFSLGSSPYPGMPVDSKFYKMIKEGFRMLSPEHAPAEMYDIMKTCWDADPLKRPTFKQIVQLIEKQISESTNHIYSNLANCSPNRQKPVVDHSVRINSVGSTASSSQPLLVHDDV
Sequence of Hepatocyte growth factor receptor (P08581 whole entry): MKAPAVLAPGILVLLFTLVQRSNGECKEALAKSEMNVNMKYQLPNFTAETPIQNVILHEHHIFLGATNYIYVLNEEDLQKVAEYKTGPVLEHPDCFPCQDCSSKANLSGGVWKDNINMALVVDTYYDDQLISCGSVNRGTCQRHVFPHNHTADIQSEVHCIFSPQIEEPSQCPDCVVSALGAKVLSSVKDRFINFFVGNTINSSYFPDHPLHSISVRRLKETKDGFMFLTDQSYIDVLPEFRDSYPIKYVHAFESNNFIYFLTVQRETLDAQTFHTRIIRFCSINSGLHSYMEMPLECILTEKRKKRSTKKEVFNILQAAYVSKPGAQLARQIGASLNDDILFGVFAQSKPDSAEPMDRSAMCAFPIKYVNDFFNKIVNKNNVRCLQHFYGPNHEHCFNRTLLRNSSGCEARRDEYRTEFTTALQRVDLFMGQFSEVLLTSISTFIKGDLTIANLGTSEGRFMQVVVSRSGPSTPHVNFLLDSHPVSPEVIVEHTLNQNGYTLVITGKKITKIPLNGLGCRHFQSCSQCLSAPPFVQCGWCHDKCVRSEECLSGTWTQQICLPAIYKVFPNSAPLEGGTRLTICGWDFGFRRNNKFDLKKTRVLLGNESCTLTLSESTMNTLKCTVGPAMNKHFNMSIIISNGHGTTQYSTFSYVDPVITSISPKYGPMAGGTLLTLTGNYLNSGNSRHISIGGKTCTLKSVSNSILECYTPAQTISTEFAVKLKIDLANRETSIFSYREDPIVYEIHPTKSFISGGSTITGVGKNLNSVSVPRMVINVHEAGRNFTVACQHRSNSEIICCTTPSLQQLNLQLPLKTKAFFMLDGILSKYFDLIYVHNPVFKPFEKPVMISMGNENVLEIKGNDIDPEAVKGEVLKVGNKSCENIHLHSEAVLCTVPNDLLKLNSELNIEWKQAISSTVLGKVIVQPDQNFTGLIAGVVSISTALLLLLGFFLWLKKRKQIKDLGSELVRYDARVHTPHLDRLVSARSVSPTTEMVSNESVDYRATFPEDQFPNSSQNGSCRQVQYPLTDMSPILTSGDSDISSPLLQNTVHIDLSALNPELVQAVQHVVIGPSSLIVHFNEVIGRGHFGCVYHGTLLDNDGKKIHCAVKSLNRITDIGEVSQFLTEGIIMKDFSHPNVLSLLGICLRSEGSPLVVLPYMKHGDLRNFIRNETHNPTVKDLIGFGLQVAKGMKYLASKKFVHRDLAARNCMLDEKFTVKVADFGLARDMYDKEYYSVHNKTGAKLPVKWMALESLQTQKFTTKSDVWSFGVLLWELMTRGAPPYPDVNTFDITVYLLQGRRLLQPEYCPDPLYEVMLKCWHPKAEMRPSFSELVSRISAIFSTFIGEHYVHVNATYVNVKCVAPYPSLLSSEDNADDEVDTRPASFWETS
Sequence of Angiopoietin-1 receptor (Homo sapiens) (Q02763 whole entry): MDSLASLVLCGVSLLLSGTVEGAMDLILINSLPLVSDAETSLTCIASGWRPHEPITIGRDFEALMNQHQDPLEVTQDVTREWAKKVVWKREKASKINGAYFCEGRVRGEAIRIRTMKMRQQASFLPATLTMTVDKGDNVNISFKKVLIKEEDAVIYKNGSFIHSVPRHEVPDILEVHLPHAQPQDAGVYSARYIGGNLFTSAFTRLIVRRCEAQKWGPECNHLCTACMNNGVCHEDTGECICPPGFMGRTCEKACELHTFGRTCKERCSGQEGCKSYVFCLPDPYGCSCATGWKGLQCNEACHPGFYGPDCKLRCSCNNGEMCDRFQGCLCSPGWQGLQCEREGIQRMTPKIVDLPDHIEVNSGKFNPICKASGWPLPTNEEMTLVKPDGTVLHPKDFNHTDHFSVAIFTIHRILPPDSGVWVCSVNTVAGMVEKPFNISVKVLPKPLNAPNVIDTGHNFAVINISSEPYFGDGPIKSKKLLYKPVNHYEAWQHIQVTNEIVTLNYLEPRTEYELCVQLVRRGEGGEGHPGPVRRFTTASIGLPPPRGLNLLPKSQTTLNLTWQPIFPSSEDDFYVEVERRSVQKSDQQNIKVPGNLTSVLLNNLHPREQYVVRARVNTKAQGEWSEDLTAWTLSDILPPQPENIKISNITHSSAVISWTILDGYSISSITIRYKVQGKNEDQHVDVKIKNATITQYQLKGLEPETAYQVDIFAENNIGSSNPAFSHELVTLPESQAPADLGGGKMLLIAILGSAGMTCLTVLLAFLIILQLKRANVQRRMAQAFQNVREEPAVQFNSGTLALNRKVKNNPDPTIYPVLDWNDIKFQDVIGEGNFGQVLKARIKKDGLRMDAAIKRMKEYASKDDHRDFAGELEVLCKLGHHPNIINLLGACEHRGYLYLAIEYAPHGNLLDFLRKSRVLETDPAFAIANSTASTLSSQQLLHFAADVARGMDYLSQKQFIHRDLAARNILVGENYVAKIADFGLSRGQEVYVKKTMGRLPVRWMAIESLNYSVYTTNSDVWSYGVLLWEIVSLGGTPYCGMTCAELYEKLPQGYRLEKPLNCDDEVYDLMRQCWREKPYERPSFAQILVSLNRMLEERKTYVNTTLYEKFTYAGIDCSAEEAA
Sequence of Vascular endothelial growth factor receptor 2 (Homo sapiens) (P35968 whole entry): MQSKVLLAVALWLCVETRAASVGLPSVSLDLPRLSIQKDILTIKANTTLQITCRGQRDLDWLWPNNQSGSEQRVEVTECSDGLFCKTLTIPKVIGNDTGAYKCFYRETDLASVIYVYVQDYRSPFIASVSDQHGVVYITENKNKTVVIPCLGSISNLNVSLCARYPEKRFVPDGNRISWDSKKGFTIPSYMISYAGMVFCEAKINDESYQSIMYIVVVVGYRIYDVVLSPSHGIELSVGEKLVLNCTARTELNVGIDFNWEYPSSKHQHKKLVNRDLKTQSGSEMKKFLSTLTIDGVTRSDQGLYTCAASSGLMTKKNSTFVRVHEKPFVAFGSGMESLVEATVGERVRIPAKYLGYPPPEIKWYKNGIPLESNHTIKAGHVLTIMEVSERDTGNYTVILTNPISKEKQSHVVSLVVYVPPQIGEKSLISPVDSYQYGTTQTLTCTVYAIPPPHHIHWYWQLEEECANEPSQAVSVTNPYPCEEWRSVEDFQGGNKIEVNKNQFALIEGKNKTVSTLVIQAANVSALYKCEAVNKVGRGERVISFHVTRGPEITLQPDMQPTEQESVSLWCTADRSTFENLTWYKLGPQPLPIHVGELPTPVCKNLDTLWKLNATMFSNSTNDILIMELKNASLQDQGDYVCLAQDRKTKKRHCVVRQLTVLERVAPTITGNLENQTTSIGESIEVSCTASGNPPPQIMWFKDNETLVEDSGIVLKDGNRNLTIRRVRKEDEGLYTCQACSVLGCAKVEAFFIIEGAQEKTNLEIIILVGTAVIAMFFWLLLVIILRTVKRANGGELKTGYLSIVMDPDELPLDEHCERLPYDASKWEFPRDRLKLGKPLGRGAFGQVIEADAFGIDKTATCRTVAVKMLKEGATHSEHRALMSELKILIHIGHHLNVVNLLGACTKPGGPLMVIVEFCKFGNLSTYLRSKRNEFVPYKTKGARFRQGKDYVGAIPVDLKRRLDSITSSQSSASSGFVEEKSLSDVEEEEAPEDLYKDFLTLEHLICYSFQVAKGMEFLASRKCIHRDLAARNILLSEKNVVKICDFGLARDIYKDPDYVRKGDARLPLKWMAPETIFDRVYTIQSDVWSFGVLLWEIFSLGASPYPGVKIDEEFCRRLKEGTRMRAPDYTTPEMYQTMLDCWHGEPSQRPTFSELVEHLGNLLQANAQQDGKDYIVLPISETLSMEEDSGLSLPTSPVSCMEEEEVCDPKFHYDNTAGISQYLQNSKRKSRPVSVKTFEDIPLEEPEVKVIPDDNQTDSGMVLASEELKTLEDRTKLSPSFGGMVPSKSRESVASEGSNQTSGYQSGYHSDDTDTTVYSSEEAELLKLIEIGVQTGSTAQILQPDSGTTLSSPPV

For `COc1cc2c(Oc3ccc(NS(=O)(=O)c4c(F)cccc4F)cc3F)ccnc2cc1OCCCN1CCN(C)CC1`, the Efficacy [1] was 83 to 100%, the Efficacy [2] was 83 to 100% and the IC50 (MDA-MB-231 [3]) was 0.156 µM. For the same molecule, the Efficacy [4] was 83 to 100%, the Efficacy [5] was 83 to 100% and the IC50 [6] was 0.178 µM. It also gave an Efficacy [7] of 83 to 100%, an Efficacy [8] of 83 to 100% and an Efficacy [9] of 83 to 100%. It also gave an IC50 (MDA-MB-231 [10]) of 1.5 µM, an Efficacy [11] of 83 to 100% and an Efficacy [12] of 83 to 100%. The Efficacy [13] was 83 to 100%, the Efficacy [14] was 83 to 100% and the IC50 [15] was 0.044 µM. The IC50 [16] was 0.035 µM, the Efficacy [17] was 83 to 100% and the Selectivity ratio [18] was 2 - 6. For the same molecule, the Efficacy [19] was 83 to 100%.
Work on `COc1cc2c(Oc3ccc(NS(=O)(=O)c4cc(F)ccc4F)cc3F)ccnc2cc1OCCCN1CCCC(C)C1` (stereo unspecified) yielded an Efficacy [1] of 83 to 100%, an Efficacy [2] of 83 to 100% and an IC50 (MDA-MB-231 [3]) of 0.185 µM. It also gave an Efficacy [4] of 83 to 100%, an Efficacy [5] of 83 to 100% and an IC50 [6] of 1.13 µM. It also gave an Efficacy [7] of 83 to 100%, an Efficacy [8] of 83 to 100% and an Efficacy [9] of 83 to 100%. It also gave an IC50 (MDA-MB-231 [10]) of 3.3 µM, an Efficacy [11] of 83 to 100% and an Efficacy [12] of 83 to 100%. The Efficacy [13] was 83 to 100%, the Efficacy [14] was 83 to 100% and the IC50 [15] was 0.113 µM. For the same molecule, the IC50 [16] was 0.028 µM, the Efficacy [17] was 83 to 100% and the Selectivity ratio [18] was 2 - 6. The Efficacy [19] was 83 to 100%.
Molecule `COc1cc2c(Oc3ccc(NS(=O)(=O)c4cc(F)ccc4F)cc3F)ccnc2cc1OCCCN1CCN(C)CC1` has an Efficacy [1] of 83 to 100%, an Efficacy [2] of 83 to 100% and an IC50 (MDA-MB-231 [3]) of 0.158 µM. It also gave an Efficacy [4] of 83 to 100%, an Efficacy [5] of 83 to 100% and an IC50 [6] of 0.149 µM. It also gave an Efficacy [7] of 83 to 100%, an Efficacy [8] of 83 to 100% and an Efficacy [9] of 83 to 100%. For the same molecule, the IC50 (MDA-MB-231 [10]) was 2.5 µM, the Efficacy [11] was 83 to 100% and the Efficacy [12] was 83 to 100%. For the same molecule, the Efficacy [13] was 83 to 100%, the Efficacy [14] was 83 to 100% and the IC50 [15] was 0.088 µM. For the same molecule, the IC50 [16] was 0.027 µM, the Efficacy [17] was 83 to 100% and the Selectivity ratio [18] was 2 - 6. For the same molecule, the Efficacy [19] was 83 to 100%.
`COc1cc2c(Oc3ccc(NS(=O)(=O)c4ccccc4C(F)(F)F)cc3F)ccnc2cc1OCCCN1CCN(C)CC1` showed an Efficacy [1] of 83 to 100%, an Efficacy [2] of 83 to 100% and an IC50 (MDA-MB-231 [3]) of 0.158 µM. It also gave an Efficacy [4] of 83 to 100%, an Efficacy [5] of 83 to 100% and an IC50 [6] of 0.281 µM. For the same molecule, the Efficacy [7] was 83 to 100%, the Efficacy [8] was 83 to 100% and the Efficacy [9] was 83 to 100%. For the same molecule, the IC50 (MDA-MB-231 [10]) was 4.6 µM, the Efficacy [11] was 83 to 100% and the Efficacy [12] was 83 to 100%. For the same molecule, the Efficacy [13] was 83 to 100%, the Efficacy [14] was 83 to 100% and the IC50 [15] was 0.544 µM. For the same molecule, the IC50 [16] was 0.021 µM, the Efficacy [17] was 83 to 100% and the Selectivity ratio [18] was 2 - 6. It also gave an Efficacy [19] of 83 to 100%.
